The series in a line: Toxicity liver stage against HepG2, at 10uM. Format: cell-based. The arrangement: test concentration 10 uM, cell line HepG2-A16-CD81EGFP. Conditions: human, HepG2-A16-CD81EGFP cells; read-out: INHIBITION
In short, it runs like this: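 Uninfected HepG2-A16-CD81EGFP cells, 3 × 10^3 per well, 1536-well, plated on prespotted compound at 10 μM final, parasite-free screening media added to match infected plates; puromycin 10 μM positive, DMSO 0.5% negative; run in parallel with 48 h PbLuc assay at 37 °C, 5% CO2; viability by CellTiter-Glo luminescence, normalized to controls.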
In the case of `CCNC(=O)N1CC[C@H]2CC(=O)N(CCN3CCNC3=O)CC[C@H]2C1`, the cytotoxicity at 10 µM came to 2.22%.

Turning to `N#Cc1nc(COc2ccc3c(c2)OCO3)oc1N1CCCC1`, the cytotoxicity at 10 µM was -42.7%.

On to `Cc1ccc(S(=O)(=O)c2ncccc2CN2CCCCC2)cc1`, for which the cytotoxicity at 10 µM was -47.6%.

For `CC(C)CCn1cc(C(=O)NC2CCS(=O)(=O)C2)c2ccccc2c1=O` (stereo unspecified), the cytotoxicity at 10 µM was -3.68%.

Turning to `CSCCC(C)(O)CNS(=O)(=O)Cc1ccc(F)cc1` (stereo unspecified), the cytotoxicity at 10 µM is -5.95%.

On to `Cc1noc(C)c1S(=O)(=O)N1CCC(Oc2cnccn2)CC1`, for which the cytotoxicity at 10 µM turned out to be 4.95%.

Turning to `O=S(=O)(NCCNc1ccc(-n2cccc2)nn1)c1ccccc1`, the cytotoxicity at 10 µM was -0.426%.

As to `O=S(=O)(Cc1ccccc1)NCCNc1ccc(-n2cccc2)nn1`, the cytotoxicity at 10 µM is 10.8%.

On to `CSc1ccc(C(O)CNS(=O)(=O)C2CC2)cc1` (stereo unspecified), for which the cytotoxicity at 10 µM is -0.608%.

With `O=C(C1CCCO1)N1CCCn2c(nnc2Cn2cccn2)C1` (stereo unspecified), the cytotoxicity at 10 µM came to 16.6%.

As to `CCC(=O)N1CCc2nc(N3CCOCC3)nc(N(C)C)c2CC1`, the cytotoxicity at 10 µM stood at 28.9%.

As to `COCCCN1CC2(CCCCN2C(=O)COC)CC1=O` (stereo unspecified), the cytotoxicity at 10 µM was 2.5%.

For the compound `CC(C)OC[C@H]1CCC[C@]12CN(S(=O)(=O)c1cccs1)CCO2`, the cytotoxicity at 10 µM is -1.52%.

Turning to `Cn1cc(CN2CCc3ncnc(C4CCOC4)c3CC2)cn1` (stereo unspecified), the cytotoxicity at 10 µM is -7.46%.

As to `COCC(=O)N1CCN(C(=O)NC(C)C)CC2(CC(=O)N(C)C2)C1` (stereo unspecified), the cytotoxicity at 10 µM came out at 1.76%.

`CCC(CC)C(=O)N1CCc2nc(N3CCCC3)nc(C)c2CC1`: the cytotoxicity at 10 µM turned out to be 1.79%.

With `COc1ccc(CN2Cc3cnn(C)c3C(COCC3CC3)C2)cc1` (stereo unspecified), the cytotoxicity at 10 µM was determined as 14.5%.

Take `Cc1ccc(-c2[nH][nH]c(=O)c2CCN)cc1`: the cytotoxicity at 10 µM was found to be 6.03%.

Regarding `COc1ccc(NC(=O)Cn2cc(-c3ccccc3)ncc2=O)cn1`, the cytotoxicity at 10 µM was -4.73%.

For the compound `Nc1nnc(C2CC(=O)N(c3ccccc3)C2)s1` (stereo unspecified), the cytotoxicity at 10 µM was 4.23%.

For `CN1CCC(Cc2cnc3ccccc3c2)C1` (stereo unspecified), the cytotoxicity at 10 µM turned out to be 1.42%.

As to `CCCOc1ccc(CN)c(OC(F)F)c1`, the cytotoxicity at 10 µM is -41.7%.

As to `N#Cc1cccnc1Nc1ccc(N2CCC(C(N)=O)CC2)cc1`, the cytotoxicity at 10 µM was -40.1%.

As to `COCCOc1ncccc1C(=O)N(C)c1nccs1`, the cytotoxicity at 10 µM is -44.1%.

Regarding `CC(c1ncc(C(C)(C)C)o1)N1CCN(Cc2ccncc2)CC1` (stereo unspecified), the cytotoxicity at 10 µM was -12.3%.

Take `CCOC(=O)CCCN1CCCC(C(=O)Nc2ccc(Cl)cn2)C1` (stereo unspecified): the cytotoxicity at 10 µM is 2.69%.

With `Cn1cnc2c1CCN(Cc1nc(-c3ccco3)no1)C2`, the cytotoxicity at 10 µM is 0.887%.

`Cc1noc(CCNS(=O)(=O)N2CCCC2c2ccco2)n1` (stereo unspecified): the cytotoxicity at 10 µM was -6.43%.

Take `Cc1cccc2c1NC1(CCCC1)NC2=O`: the cytotoxicity at 10 µM was -48.5%.

Turning to `Cc1ccccc1OCCC(=O)OC(C)C(=O)Nc1sccc1C(N)=O` (stereo unspecified), the cytotoxicity at 10 µM was 19.4%.

As for `c1cc2c(cc1C1CCCN1Cc1nnnn1C1CC1)OCCO2` (stereo unspecified), the cytotoxicity at 10 µM was -25.7%.

Consider `CS(=O)(=O)NCc1nnc2n1CCN(Cc1cccnc1)C2`, for which the cytotoxicity at 10 µM was -70.9%.

As to `c1cnc(NCC2Cn3nnc(-c4ccsc4)c3CO2)nc1` (stereo unspecified), the cytotoxicity at 10 µM is -73.3%.

As for `O=C(CC1CCCC1)N[C@H]1CN(Cc2c[nH]cn2)C[C@@H]1C1CC1`, the cytotoxicity at 10 µM is -54.7%.

Regarding `CCCN(Cc1ccccn1)Cc1ccccc1OC`, the cytotoxicity at 10 µM was -43.3%.

With `CCc1[nH]c2c(CNc3cncc(C(=O)OC)n3)cc(C)cc2c1C`, the cytotoxicity at 10 µM turned out to be 1.85%.

`CCn1nc(C(C)C)cc1C(=O)NCC1CCCN(c2ccccn2)C1` (stereo unspecified): the cytotoxicity at 10 µM amounted to 5.65%.

Regarding `Cc1nc(C)c(C)c(NCc2cnn3cccnc23)n1`, the cytotoxicity at 10 µM came out at 15.5%.

For `CC(=O)N1CCc2c(nc(N(C)C)nc2NCCC2CCCCO2)C1` (stereo unspecified), the cytotoxicity at 10 µM turned out to be 5.22%.

As to `O=C(NCCn1cccn1)Nc1cc(C(=O)N2CCOCC2)ccc1Cl`, the cytotoxicity at 10 µM was -46.6%.

As for `O=C(Cn1ccnc1)N1CCCC(OCc2cccnc2)C1` (stereo unspecified), the cytotoxicity at 10 µM was 2.03%.

Turning to `NC(=O)C1CCN(CC(=O)NCCn2cc(Cl)cn2)CC1`, the cytotoxicity at 10 µM is -50%.

Regarding `Cc1nc(CN(C)Cc2cn[nH]c2-c2ccc(F)cc2)c[nH]1`, the cytotoxicity at 10 µM was -17.8%.

Consider `O=C(NCc1nnnn1-c1ccccc1)c1ccc(C2CCCO2)s1` (stereo unspecified), for which the cytotoxicity at 10 µM turned out to be 0.363%.

For the compound `Cc1nonc1C1CCCN1C(=O)c1cc2n(n1)CCCNC2` (stereo unspecified), the cytotoxicity at 10 µM was -7.73%.

Take `CSc1ccccc1C(=O)N1C[C@@H](N(C)C)[C@H](c2ccc(C)cc2)C1`: the cytotoxicity at 10 µM is -7.02%.

As for `O=C(c1ccc(Cl)s1)N1CCCn2nc(CN3CC[C@H](F)C3)cc2C1`, the cytotoxicity at 10 µM is -1.44%.

As for `CCOc1ccnc(N[C@@H](Cc2ccccc2)C(N)=O)n1`, the cytotoxicity at 10 µM was 10.7%.

`Cc1cccc(C)c1-c1cc(NCCO)nc2[nH]ccc12`: the cytotoxicity at 10 µM came to 52.4%.

Consider `CCN(C)C(=O)c1cccc(S(=O)(=O)NCCc2nc(C)cc(=O)[nH]2)c1`, for which the cytotoxicity at 10 µM is -39.9%.

With `COc1ccc(-c2nnc(CN3CCCC3Cn3cncn3)o2)cc1` (stereo unspecified), the cytotoxicity at 10 µM turned out to be 3.02%.

In the case of `CC(C)COC(C)C(=O)NCc1ccc(-n2cncn2)nc1` (stereo unspecified), the cytotoxicity at 10 µM was -5.65%.

Regarding `O=C(Cc1ccccc1Cl)N1CCCC(n2cncn2)C1` (stereo unspecified), the cytotoxicity at 10 µM was -11.1%.

For the compound `CCn1cc(CN2CCCN(C(=O)Cc3cccs3)CC2)cn1`, the cytotoxicity at 10 µM is -2.76%.

Regarding `CS(=O)(=O)c1ccc(C(O)CN2CCC(c3ccn[nH]3)CC2)cc1` (stereo unspecified), the cytotoxicity at 10 µM is -12.1%.

Take `CCN1CCC2(CC1)OCCN2C(=O)c1ccc(OC)c(Cl)c1`: the cytotoxicity at 10 µM amounted to 9.55%.

In the case of `CCn1ncc2c1CN(C(=O)c1cscn1)CC2COC` (stereo unspecified), the cytotoxicity at 10 µM was -79.1%.

For `O=C(C1CCCC1)N1C[C@@H](c2ccsc2)[C@@H]2CN(C3CCCC3)CC[C@@H]21`, the cytotoxicity at 10 µM was determined as 4.79%.

As for `O=c1ccc2c([nH]1)CCC(NCc1ccc(F)cc1)C2` (stereo unspecified), the cytotoxicity at 10 µM is -1.87%.

`Cc1cc(CN2C[C@@H]3COC[C@]3(CNC(=O)N(C)C)C2)no1`: the cytotoxicity at 10 µM is -71.4%.

On to `Cc1cccc(CN2C(=O)CO[C@@H]3CN(Cc4cnn(C)c4)C[C@H]32)c1`, for which the cytotoxicity at 10 µM came out at 1.1%.

On to `Cc1sc(Br)cc1S(=O)(=O)NCCN`, for which the cytotoxicity at 10 µM was -6.69%.

As to `Cc1oncc1C(=O)N1CCOCC2(CCN(c3ccccn3)C2)C1` (stereo unspecified), the cytotoxicity at 10 µM is -68.3%.

Consider `Cc1ccc(C(=O)N2CCn3cnc(COCC4CC4)c3C2)cn1`, for which the cytotoxicity at 10 µM came to 4.03%.

`Cc1cc(CN2C[C@@H]3COC[C@H](C(=O)N4CCCCO4)[C@@H]3C2)oc1C`: the cytotoxicity at 10 µM is -74.1%.

Turning to `CNC(=O)[C@@H](CC(C)C)N1CCC[C@H]1C(=O)N(C)Cc1cccnc1`, the cytotoxicity at 10 µM was 3.95%.

For the compound `Cc1cccc(S(=O)(=O)N2C[C@@H]3C[C@H](C(=O)NCC(C)C)[C@H](C2)O3)c1`, the cytotoxicity at 10 µM turned out to be 6.53%.

As for `CC(C)NC(=O)NCC1(COc2cnccn2)C[C@@H](O)[C@@H](O)C1` (stereo partly specified), the cytotoxicity at 10 µM was -9.85%.

On to `O=C(Nc1ccccc1)N1C2CCC(O)(CC2)C1CO` (stereo unspecified), for which the cytotoxicity at 10 µM is -5.2%.

As for `CCc1cc(N[C@@H]2C[C@@H]3CC[C@H]2C3)n2nccc2n1`, the cytotoxicity at 10 µM is -2.24%.

Regarding `Cc1noc(C)c1CN1C(=O)[C@@H]2CC[C@H]1CN(C(=O)c1cscn1)C2`, the cytotoxicity at 10 µM is -10.6%.
